Results pooled from the literature.
Each line is one published result; the experiments were not run side by side.
Target: Casein kinase I isoform gamma-2 (CSNK1G2, Homo sapiens, UniProt P78368)

The activity vs control of CC(C)S(=O)(=O)c1ccc2nccc(Nc3ccc4sc(C5CCCC5)nc4c3)c2c1 is reported as 100% (enzyme activity; inhibitor; 1 µM).
C#Cc1cnc(Nc2ccnc(CO)c2)nc1Nc1ccccc1S(C)(=O)=NC#N (stereo not drawn) gave a remaining signal of 65% (cell-free assay; 1 µM).
For CC#CC(=O)N1CCC[C@H]1c1nc(-c2ccc(C(=O)Nc3ccccn3)cc2)c2c(N)nccn12, the inhibition was 9% (enzyme activity; inhibitor; 1 µM).
For C[C@H]1CC[C@H](n2c3cnccc3c3cnc(Nc4ccc5c(n4)CCN(C(=O)CO)C5)nc32)CC1, the remaining signal was 98% (cell-free assay; 1 µM).
N#Cc1ccc2nc(Nc3ccc(N4CCOCC4)c(Cl)c3)[nH]c2c1 has a ΔTm of 3.6 °C (thermal stability; DSF; 30 µM).
With Cc1cc(O)c(-c2ccc([C@@H](C)CN(C)C)cc2)c2c1[nH]c(=O)c1sccc12 the inhibition was -6.66% (enzyme activity; inhibitor; 0.1 µM).
For CO[C@@H]1[C@H](N(C)C(=O)c2ccccc2)C[C@H]2O[C@]1(C)n1c3ccccc3c3c4c(c5c6ccccc6n2c5c31)C(=O)NC4, the inhibition was 4% (enzyme activity; inhibitor; 1 µM).
N#Cc1ccc(NC(=O)Nc2ccccc2)cc1 gave a remaining binding of 100% (cell-free assay; competition with immobilised ligand; 25 µM).
For CCCCC(=O)Nc1ccc(-c2ccc3ncn(CCC)c(=O)c3c2)cn1, the remaining binding was 91% (binding; competition with immobilised ligand; 0.5 µM).
C1=C/COCc2cc(ccc2OCCN2CCCC2)Nc2nccc(n2)-c2cccc(c2)COC/1 gave a remaining signal of 92% (cell-free assay; 0.1 µM).
For CN1CCN(C(=O)c2ccc(NC(=O)Nc3ccc(N(C)c4ccnc(Nc5ccc(CS(C)(=O)=O)cc5)n4)cc3)cc2)CC1, the remaining binding was 100% (binding; 1 µM).
COc1ccc2oc(-c3ccc4nc(N)oc4c3)c/c(=N\c3ccccc3NC(=O)CCN)c2c1 gave a remaining binding of 95% (binding; 1 µM).
